Results on 4 compounds are retold here after ChEMBL document CHEMBL1137618, “Synthesis and structure-activity relationship studies of 3,6-diazabicyclo[3.2.0]heptanes as novel alpha4beta2 nicotinic acetylcholine receptor selective agonists” (J Med Chem, 2007).

Assay [1] concerns the target T1, Neuronal acetylcholine receptor; alpha4/beta2 (Homo sapiens, UniProt P17787+P43681). The experiment in a line: Agonist activity at recombinant human alpha-4-beta-2 nAChR expressed in HEK293 cells assessed as induction of calcium influx by FLIPR assay. The class given is functional, cell-based.
In assay [2] the target is T1, Neuronal acetylcholine receptor; alpha4/beta2. Description: Agonist activity at recombinant human alpha-4-beta-2 nAChR expressed in HEK293 cells assessed as induction of calcium influx by FLIPR assay relative to nicotine. The class given is functional, cell-based. The essentials:
(§1)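 HEK-293 lines stably expressing human α4β2 or α3β4 nAChR, grown 24-48 h at 37 °C on poly-D-lysine in DMEM/10% FBS. Loaded with 2-4 µM Fluo-4 AM for ~0.75-1 h at room temperature in the dark, in NMDG Ringer pH 7.4. Serial log dilutions added, then peak calcium fluorescence read on FLIPR after buffer-blank subtraction.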

The target of assay [3] is T2, Neuronal acetylcholine receptor; alpha3/beta4 (Homo sapiens, UniProt P30926+P32297). The experiment in a line: Agonist activity at recombinant human alpha-3-beta-4 nAChR expressed in HEK293 cells assessed as induction of calcium influx by FLIPR assay. The class given is functional, cell-based.
T2 sequence (P30926 whole entry): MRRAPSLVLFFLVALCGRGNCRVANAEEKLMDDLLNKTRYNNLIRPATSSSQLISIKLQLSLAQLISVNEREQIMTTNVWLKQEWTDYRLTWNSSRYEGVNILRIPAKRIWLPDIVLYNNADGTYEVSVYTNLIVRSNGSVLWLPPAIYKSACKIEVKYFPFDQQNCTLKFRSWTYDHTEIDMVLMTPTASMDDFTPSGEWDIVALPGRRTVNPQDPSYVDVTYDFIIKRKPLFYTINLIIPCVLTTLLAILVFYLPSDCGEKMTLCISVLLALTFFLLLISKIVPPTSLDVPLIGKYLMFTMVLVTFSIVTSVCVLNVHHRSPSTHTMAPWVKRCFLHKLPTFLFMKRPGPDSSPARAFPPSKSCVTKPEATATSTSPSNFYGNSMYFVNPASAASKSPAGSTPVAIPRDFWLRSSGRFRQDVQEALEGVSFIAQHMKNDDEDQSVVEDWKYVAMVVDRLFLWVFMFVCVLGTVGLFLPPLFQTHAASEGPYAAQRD
T2 sequence (P32297 whole entry): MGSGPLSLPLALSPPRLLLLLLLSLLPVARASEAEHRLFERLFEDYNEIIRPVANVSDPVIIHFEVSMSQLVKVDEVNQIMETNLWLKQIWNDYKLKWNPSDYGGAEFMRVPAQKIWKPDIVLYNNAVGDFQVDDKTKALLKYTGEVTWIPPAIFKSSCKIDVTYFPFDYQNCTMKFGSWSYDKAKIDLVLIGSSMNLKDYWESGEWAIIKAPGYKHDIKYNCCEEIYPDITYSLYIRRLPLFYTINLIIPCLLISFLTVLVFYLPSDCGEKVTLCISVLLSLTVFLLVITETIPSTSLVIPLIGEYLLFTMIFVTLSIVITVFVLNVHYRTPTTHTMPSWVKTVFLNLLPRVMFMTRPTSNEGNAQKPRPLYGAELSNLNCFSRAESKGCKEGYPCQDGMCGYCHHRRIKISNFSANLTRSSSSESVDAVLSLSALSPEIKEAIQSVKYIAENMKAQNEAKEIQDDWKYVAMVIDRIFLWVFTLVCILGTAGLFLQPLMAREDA
For assay [4], the target named is T2, Neuronal acetylcholine receptor; alpha3/beta4. The experiment in a line: Agonist activity at recombinant human alpha3beta4 nAChR expressed in HEK293 cells assessed as induction of calcium influx by FLIPR assay relative to nicotine. The class given is functional, cell-based. The essentials: as §1
Assay [5] in a line: Displacement of [3H]cytisine from neuronal nicotinic acetylcholine receptor in rat brain membrane. The class given is cell membranes. A general note: Loss of bound radioactivity is the signal in a displacement assay; it reports binding, not function.

T1 sequence (P17787 whole entry): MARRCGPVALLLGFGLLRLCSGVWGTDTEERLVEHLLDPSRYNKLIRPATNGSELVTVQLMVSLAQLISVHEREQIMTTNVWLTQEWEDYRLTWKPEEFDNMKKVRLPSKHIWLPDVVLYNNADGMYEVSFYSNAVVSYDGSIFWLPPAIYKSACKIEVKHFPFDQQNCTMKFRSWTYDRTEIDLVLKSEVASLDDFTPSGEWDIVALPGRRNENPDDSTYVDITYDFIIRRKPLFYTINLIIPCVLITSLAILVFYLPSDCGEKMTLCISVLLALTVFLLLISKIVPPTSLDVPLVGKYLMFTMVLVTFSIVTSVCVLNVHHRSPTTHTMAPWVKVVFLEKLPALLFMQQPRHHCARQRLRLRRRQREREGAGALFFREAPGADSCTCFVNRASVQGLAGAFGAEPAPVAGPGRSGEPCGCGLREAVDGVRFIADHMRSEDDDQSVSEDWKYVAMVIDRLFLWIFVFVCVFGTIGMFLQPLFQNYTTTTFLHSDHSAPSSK
T1 sequence (P43681 whole entry): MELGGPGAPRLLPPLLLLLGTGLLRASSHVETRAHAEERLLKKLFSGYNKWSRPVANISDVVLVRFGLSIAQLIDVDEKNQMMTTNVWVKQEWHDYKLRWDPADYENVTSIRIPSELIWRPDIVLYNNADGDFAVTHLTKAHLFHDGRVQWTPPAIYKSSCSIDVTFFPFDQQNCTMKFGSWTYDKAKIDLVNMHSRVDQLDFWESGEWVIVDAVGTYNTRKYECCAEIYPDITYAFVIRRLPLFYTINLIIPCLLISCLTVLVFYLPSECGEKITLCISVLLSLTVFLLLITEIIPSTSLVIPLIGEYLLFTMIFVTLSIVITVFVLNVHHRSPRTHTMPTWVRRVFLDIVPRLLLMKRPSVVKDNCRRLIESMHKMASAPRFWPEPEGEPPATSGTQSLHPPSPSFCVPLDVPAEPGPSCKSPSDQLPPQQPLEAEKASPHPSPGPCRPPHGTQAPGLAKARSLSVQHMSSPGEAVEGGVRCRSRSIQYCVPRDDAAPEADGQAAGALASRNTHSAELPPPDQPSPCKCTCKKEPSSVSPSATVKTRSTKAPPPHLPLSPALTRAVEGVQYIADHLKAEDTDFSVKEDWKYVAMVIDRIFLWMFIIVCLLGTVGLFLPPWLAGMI

By EC50 is commonly meant the concentration that produces a half-maximal response. By Ki is commonly meant the equilibrium dissociation constant of an inhibitor or competing ligand from its target. A higher Ki goes with weaker binding. On to `Brc1cc(N2C[C@H]3CNC[C@H]32)cnc1Br`, for which the EC50 in assay [1] (read-out: EC50) is 6.9 µM; in assay [1] (read-out: Log EC50 (converted)), 0.676 µM; in assay [3] (read-out: EC50), 1.1 µM. Moreover, the Activity stood at 131% in assay [2] and 94% in assay [4]. In addition, the affinity in assay [5], expressed as Ki, was 0.0005 µM. Moreover, the “Log Ki” value in assay [5] is listed as -9.35.
On to `Cc1cc(N2C[C@@H]3CNC[C@@H]32)cnc1C`, for which the EC50 in assay [1] (read-out: EC50) is 1.5 µM; in assay [3] (read-out: EC50), 12.3 µM; in assay [3] (read-out: Log EC50 (converted)) it was 12 µM. The Activity was determined as 83% in assay [2] and 78% in assay [4]. Also, the Ki in assay [5] came to 0.0031 µM. In addition, in assay [5], the “Log Ki” value is given as -8.51.
With `COc1cncc(N2C[C@@H]3CNC[C@@H]32)c1`, the EC50 in assay [1] (read-out: EC50) is 24.7 µM; in assay [1] (read-out: Log EC50 (converted)) it was 22.9 µM; in assay [3] (read-out: EC50) it was 31.2 µM. Besides, the Activity in assay [2] was 43%; in assay [4] it was 64%. This compound also showed an inhibition constant Ki in assay [5] of 0.0072 µM. The “Log Ki” value in assay [5] is recorded as -8.14.
As for `Cc1cc(N2C[C@H]3CN[C@H]3C2)cnc1C`, the EC50 turned out to be 0.2 µM in assay [1] (read-out: EC50) and 3.3 µM in assay [3] (read-out: EC50). Besides, the values for the Activity in assay [2] and in assay [4] were 124% and 96%, respectively. Also, affinity in assay [5] was put at a Ki of 0.0003 µM. For the same compound, the “Log Ki” value in assay [5] is on record as -9.59.
